Reference: ChEMBL document CHEMBL2311405, “Synthesis and biological evaluation of indenoisoquinolines that inhibit both tyrosyl-DNA phosphodiesterase I (Tdp1) and topoisomerase I (Top1)” (J Med Chem, 2013)
pIC50: −log10 of the molar value. Activity calls are given as the source filed them. The calls are words filed in the database; no cut-off is given here.

Assays:
[1] = tested on: SF-539; assay: Growth inhibition of human SF539 cells; type: functional
How it was run: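 Human cancer cell line panel, compounds tested at concentrations up to 10 μM. GI50 per cell line is the mean of two determinations where a standard error is given, otherwise from one determination.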

[2] = tested on: DU-145; assay: Growth inhibition of human DU145 cells; type: functional
[3] = tested on: UACC-62; assay: Growth inhibition of human UACC62 cells; type: functional
[4] = tested on: SN12C; assay: Growth inhibition of human SN12C cells; type: functional
[5] = tested on: OVCAR-3; assay: Growth inhibition of human OVCAR3 cells; type: functional
[6] = tested on: MDA-MB-435; assay: Growth inhibition of human MDA-MB-435 cells; type: functional
[7] = tested on: HCT-116; assay: Growth inhibition of human HCT116 cells; type: functional
[8] = tested on: HOP-62; assay: Growth inhibition of human HOP62 cells; type: functional
[9] = target: T1, DNA topoisomerase 1 (Homo sapiens) (UniProt P11387); assay: Inhibition of recombinant Top1 (unknown origin) using 3'-[32P]-end-labeled 117 bp oligonucleotide as substrate after 20 mins by SDS-PAGE analysis
T1 sequence (whole entry): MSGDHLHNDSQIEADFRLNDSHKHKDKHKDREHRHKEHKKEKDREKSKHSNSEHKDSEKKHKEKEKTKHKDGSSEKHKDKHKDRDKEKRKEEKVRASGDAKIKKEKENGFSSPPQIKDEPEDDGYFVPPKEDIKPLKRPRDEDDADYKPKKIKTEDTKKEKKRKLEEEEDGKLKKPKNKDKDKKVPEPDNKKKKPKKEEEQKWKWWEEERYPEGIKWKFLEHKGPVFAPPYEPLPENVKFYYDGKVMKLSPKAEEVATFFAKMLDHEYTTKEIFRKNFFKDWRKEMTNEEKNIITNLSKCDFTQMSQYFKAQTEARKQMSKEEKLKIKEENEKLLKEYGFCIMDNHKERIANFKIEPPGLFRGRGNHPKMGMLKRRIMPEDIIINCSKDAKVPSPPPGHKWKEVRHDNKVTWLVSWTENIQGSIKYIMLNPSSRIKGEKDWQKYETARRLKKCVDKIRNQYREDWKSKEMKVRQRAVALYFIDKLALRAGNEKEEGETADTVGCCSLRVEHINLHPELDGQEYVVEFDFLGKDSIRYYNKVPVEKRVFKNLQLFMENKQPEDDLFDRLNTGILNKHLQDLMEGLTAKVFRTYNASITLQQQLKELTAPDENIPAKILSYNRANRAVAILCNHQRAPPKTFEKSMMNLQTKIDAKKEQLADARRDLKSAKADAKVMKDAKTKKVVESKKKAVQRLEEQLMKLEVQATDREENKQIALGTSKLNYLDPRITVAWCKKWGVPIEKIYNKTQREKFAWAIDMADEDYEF
How it was run: (§1)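 3′-[32P]-end-labeled 117-bp DNA at 2 nM incubated with recombinant Top1 at 25 °C for 20 min across a range of compound concentrations. Stopped with SDS (0.5% final) plus formamide loading dye, then 20% denaturing PAGE. Dried gels were phosphorimaged.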

[10] = target: Tyrosyl-DNA phosphodiesterase 1 (Homo sapiens, UniProt Q9NUW8); assay: Inhibition of recombinant Tdp1 (unknown origin) using 5'-[32P]-labeled single-stranded DNA oligonucleotide containing 3'-phosphotyrosine as substrate after 15 mins by PAGE analysis
[11] = target: T1, DNA topoisomerase 1 (Homo sapiens); assay: Inhibition of recombinant Top1 (unknown origin) using 3'-[32P]-end-labeled 117 bp oligonucleotide as substrate after 20 mins by SDS-PAGE analysis relative to 1 uM MJ-3-65
[12] = target: T1, DNA topoisomerase 1 (Homo sapiens); assay: Inhibition of recombinant Top1 (unknown origin) using 3'-[32P]-end-labeled 117 bp oligonucleotide as substrate assessed as suppression of DNA cleavage at 100 uM by SDS-PAGE analysis; how it was run: as §1

Sequence of Tyrosyl-DNA phosphodiesterase 1 (Q9NUW8 whole entry): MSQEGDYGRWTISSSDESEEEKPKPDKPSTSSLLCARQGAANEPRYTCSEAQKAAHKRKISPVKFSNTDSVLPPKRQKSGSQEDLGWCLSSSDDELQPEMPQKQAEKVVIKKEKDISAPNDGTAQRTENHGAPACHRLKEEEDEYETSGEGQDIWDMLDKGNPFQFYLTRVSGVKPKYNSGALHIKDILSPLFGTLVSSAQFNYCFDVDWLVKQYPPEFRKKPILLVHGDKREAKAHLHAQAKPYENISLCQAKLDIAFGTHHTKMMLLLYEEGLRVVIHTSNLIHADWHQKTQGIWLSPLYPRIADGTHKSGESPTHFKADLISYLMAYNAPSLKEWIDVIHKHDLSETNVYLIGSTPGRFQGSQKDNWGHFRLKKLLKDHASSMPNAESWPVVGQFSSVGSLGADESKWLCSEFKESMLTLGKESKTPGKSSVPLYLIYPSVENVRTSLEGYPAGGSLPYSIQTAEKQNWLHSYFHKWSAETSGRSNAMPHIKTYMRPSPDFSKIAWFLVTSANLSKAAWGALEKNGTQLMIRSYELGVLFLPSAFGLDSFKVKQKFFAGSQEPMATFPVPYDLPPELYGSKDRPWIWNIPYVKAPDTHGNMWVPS

SMILES	GI50 [2]	GI50 [5]	GI50 [6]	GI50 [7]	GI50 [1]	GI50 [4]	inhibition [9]	pIC50 [10]	other results
COC(=O)CCCC(=O)Nc1ccc2c3c(n(C)c(=O)c2c1)-c1ccccc1C3=O							inactive	< 3.95	
NCCCn1c2c(c3ccccc3c1=O)C(=O)c1ccccc1-2									inhibition [11]: Active
CC(=O)Nc1ccc2c3c(n(CCCN)c(=O)c2c1)-c1ccccc1C3=O							inactive		
CN(C)CCCn1c2c(c3ccc(C#N)cc3c1=O)C(=O)c1cc3c(cc1-2)OCO3								< 3.95	inhibition [12]: Active
N#Cc1ccc2c3c(n(CCCn4ccnc4)c(=O)c2c1)-c1ccccc1C3=O								< 3.95	inhibition [11]: Active
NCCCn1c2c(c3ccc(NC(=O)CC(=O)O)cc3c1=O)C(=O)c1ccccc1-2							inactive	< 3.95	
CC(=O)Nc1ccc2c3c(n(CCCO)c(=O)c2c1)-c1ccccc1C3=O							inactive		
NCCCn1c2c(c3ccc(NC(=O)CCCC(=O)O)cc3c1=O)C(=O)c1ccccc1-2							inactive	< 3.95	
COC(=O)CCC(=O)Nc1ccc2c3c(n(C)c(=O)c2c1)-c1ccccc1C3=O								< 3.95	
COc1ccc2c(c1)C(=O)c1c-2n(CCCN(C)C)c(=O)c2cc(I)ccc12									inhibition [12]: Active; inhibition [11]: Active
COc1ccc2c(c1)-c1c(c3ccc([N+](=O)[O-])cc3c(=O)n1CCCN=[N+]=[N-])C2=O							inactive	< 3.95	
NCCCn1c2c(c3ccc(NC(=O)CCCCC(=O)O)cc3c1=O)C(=O)c1ccccc1-2							inactive	< 3.95	
COC(=O)C(=O)Nc1ccc2c3c(n(C)c(=O)c2c1)-c1ccccc1C3=O							inactive	< 3.95	
CC(=O)Nc1ccc2c3c(n(CCCN)c(=O)c2c1)-c1ccccc1C3O (configuration not stated)							inactive		
COC(=O)CC(=O)Nc1ccc2c3c(n(C)c(=O)c2c1)-c1ccccc1C3=O							inactive	< 3.95	

More lines, main results first:

GI50 [2]	GI50 [5]	GI50 [6]	GI50 [7]	SMILES	GI50 [1]	GI50 [4]	inhibition [9]	pIC50 [10]	other results
50 nM	1320 nM	960 nM	70 nM	COc1ccc2c(c1)C(=O)c1c-2n(CCCN)c(=O)c2cc(I)ccc12	390 nM	50 nM			GI50 [3]: 140 nM; GI50 [8]: 140 nM
< 10 nM	20 nM	120 nM	< 10 nM	COc1ccc2c(c1)C(=O)c1c-2n(CCCN)c(=O)c2cc(N)ccc12	30 nM	< 10 nM			GI50 [3]: 100 nM; GI50 [8]: < 10 nM
180 nM	540 nM	580 nM	60 nM	COc1ccc2c(c1)-c1c(c3ccc([N+](=O)[O-])cc3c(=O)n1CCCN)C2=O	610 nM	150 nM			inhibition [11]: Active
770 nM	3520 nM	4300 nM	510 nM	COC(=O)CCCCC(=O)Nc1ccc2c3c(n(CCCN)c(=O)c2c1)-c1ccccc1C3=O	5650 nM	1820 nM			GI50 [3]: 2430 nM; GI50 [8]: 2320 nM
< 10 nM	30 nM	30 nM	< 10 nM	COc1ccc2c(c1)-c1c(c3ccc([N+](=O)[O-])cc3c(=O)n1CCCn1ccnc1)C2=O	< 10 nM	< 10 nM			inhibition [12]: inactive; GI50 [3]: < 10 nM; inhibition [11]: Active; GI50 [8]: < 10 nM
1680 nM	3120 nM	3050 nM	440 nM	CCOC(=O)CNc1ccc2c3c(n(CCCN)c(=O)c2c1)-c1ccccc1C3=O	8910 nM	1750 nM			GI50 [3]: 2250 nM; GI50 [8]: 930 nM
120 nM	130 nM	230 nM	180 nM	NCCCn1c2c(c3ccc(N)cc3c1=O)C(=O)c1ccccc1-2	340 nM	230 nM			GI50 [3]: 300 nM; GI50 [8]: 270 nM
